The source made the active and inactive calls. The rule behind the calls is not given here.
Key:
[1] = Half life in pH 7.4 phosphate buffer at 5 uM by HPLC method; type: physicochemical
Outline: (§1)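 Compound dissolved at 5 µM in phosphate buffer (pH 1.2, 6.8 or 7.4), held at 37 °C for 24 h. Aliquots taken at intervals and analysed by HPLC. t1/2 = 0.693/k from linear regression of pseudo-first-order kinetics.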

[2] = Half life in pH 6.8 phosphate buffer at 5 uM by HPLC method; type: physicochemical; outline: as §1
[3] = Half life in rat plasma at 5 uM by HPLC method; type: ADME, cell-free
Outline: (§2)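 Compound at 5 µM final in rat plasma, 20% rat hepatic homogenate or 20% rat intestinal homogenate at 37 °C for 24 h. Homogenates made by homogenizing 0.3 g saline-washed tissue in 1 mL saline, spun 13,000 rpm 4 °C 5 min. Sampled at intervals, analysed by HPLC. t1/2 = 0.693/k.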

[4] = Half life in pH 1.2 phosphate buffer at 5 uM by HPLC method; type: physicochemical; outline: as §1
[5] = Tmax in Wistar rat at 50 mg/kg, po administered as single dose by UPLC-MS/MS method; type: ADME, organism-based; details: in vivo
Outline: (§3)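 Wistar rats, six per group, single oral dose equivalent to 50 mg/kg gemcitabine; separate group given gemcitabine iv at 7.5 mg/kg. Oral sampling at 5, 10, 15, 30 min and 1, 2, 4, 6, 8, 12, 24 h; iv at 15, 30 min and 2, 4, 8, 12, 24 h. Blood into THU-pretreated heparinized tubes, centrifuged 3000 × g 15 min, plasma at -80 °C. Prodrug and gemcitabine quantified by UPLC-MS/MS. F = AUCpo×Div/AUCiv/Dpo×100%.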

[6] = Half life in rat intestinal homogenates at 5 uM by HPLC method; type: ADME, tissue-based, Intestine; outline: as §2
[7] = Terminal half-life in Wistar rat at 50 mg/kg, po administered as single dose by UPLC-MS/MS method; type: ADME, organism-based; details: in vivo, read-out: beta t1/2 (converted); outline: as §3
Rattus norvegicus [8] = experiment: AUC (0 to 24 hrs) in Wistar rat at 50 mg/kg, po administered as single dose by UPLC-MS/MS method; type: ADME, organism-based; parameters: dose 50 mg/kg, time < 24 hr, route oral; details: in vivo; outline: as §3
[9] = Half life in rat hepatic homogenates at 5 uM by HPLC method; type: ADME, tissue-based, Liver; outline: as §2
[10] = molecular target: T1, Organic cation/carnitine transporter 2 (Homo sapiens, UniProt O76082); experiment: Drug transport assessed as OCTN2 transporter mediated cell permeability in human Caco2 cells across apical to basolateral side at 25 uM after 15 to 120 mins by UPLC-MS/MS method relative to gemcitabine; type: ADME, cell-based; details: caco-2, 25 µM
T1 sequence (O76082 whole entry): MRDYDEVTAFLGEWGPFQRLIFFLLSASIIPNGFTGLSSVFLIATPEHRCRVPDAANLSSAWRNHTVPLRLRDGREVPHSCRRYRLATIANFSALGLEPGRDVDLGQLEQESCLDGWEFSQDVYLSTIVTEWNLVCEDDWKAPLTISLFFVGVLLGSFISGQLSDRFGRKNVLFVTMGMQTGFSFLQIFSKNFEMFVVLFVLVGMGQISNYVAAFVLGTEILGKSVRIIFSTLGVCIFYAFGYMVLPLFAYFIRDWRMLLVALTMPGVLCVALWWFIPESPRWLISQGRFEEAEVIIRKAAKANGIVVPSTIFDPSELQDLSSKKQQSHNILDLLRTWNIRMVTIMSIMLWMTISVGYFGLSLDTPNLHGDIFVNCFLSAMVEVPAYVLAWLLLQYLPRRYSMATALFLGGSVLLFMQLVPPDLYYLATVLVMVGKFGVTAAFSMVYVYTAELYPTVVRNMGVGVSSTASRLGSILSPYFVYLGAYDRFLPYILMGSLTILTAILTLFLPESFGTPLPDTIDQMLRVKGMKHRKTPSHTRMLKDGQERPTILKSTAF
Outline: (§4)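 Caco-2 cells seeded at 1.0×10^5 cells/well on 0.4 µm polycarbonate inserts, cultured 21 days in MEM; monolayers with TEER over 250 Ω·cm² used. Compound at 25 µM final in HBSS, added apically, with or without 100 µM L-carnitine, 37 °C. Basolateral samples taken at 15, 30, 45, 60, 90, 120 min. Analysed by UPLC-MS/MS to give Papp. Triplicate runs.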

[11] = molecular target: T1, Organic cation/carnitine transporter 2; experiment: Drug transport assessed as Vmax for OCTN2 transporter mediated drug uptake in human Caco2 cells after 10 mins by Eadie-Hofstee plot method; type: ADME, cell-based; details: caco-2, 10 min
[12] = molecular target: T1, Organic cation/carnitine transporter 2; experiment: Ratio of drug transport assessed as OCTN2 transporter mediated drug uptake in human Caco2 cells at 100 uM in absence of L-carnitine to drug transport assessed as OCTN2 transporter mediated drug uptake in human Caco2 cells at 100 uM in presence of L-carnitine; type: ADME, cell-based; details: caco-2, 100 µM
BXPC-3 [13] = experiment: Cytotoxicity against human BxPC3 cells assessed as decrease in cell viability after 48 hrs by MTT assay; type: functional, cell-based
Outline: (§5)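 BxPC-3 and Caco-2 cells exposed to compounds for 48 h. Viability read by MTT assay kit. IC50 calculated from dose-response.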

[14] = molecular target: T1, Organic cation/carnitine transporter 2; experiment: Ratio of drug transport assessed as OCTN2 transporter mediated cell permeability in human Caco2 cells at 25 uM in absence of L-carnitine to drug transport assessed as OCTN2 transporter mediated cell permeability in human Caco2 cells at 25 uM in presence of L-carnitine; type: ADME, cell-based; details: caco-2, 25 µM; outline: as §4
[15] = Tmax in Wistar rat at 7.5 mg/kg, iv administered as single dose by UPLC-MS/MS method; type: ADME, organism-based; details: in vivo; outline: as §3
[16] = Drug uptake in HEK293 cells at 25 uM after 15 mins by UPLC-MS/MS method; type: ADME, cell-based; details: human, hek293, 0.25 h
Outline: (§6)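 OCTN2-transfected HEK293 cells and mock HEK293 cells incubated with 25 µM compound at 37 °C for 15 min, then cellular uptake measured; n = 2.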

[17] = Drug level in Wistar rat portal blood at 50 mg/kg administered as single dose at 2 hrs by UPLC-MS/MS method; type: ADME, organism-based; details: read-out: Drug uptake
Outline: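 Rats given single oral dose equivalent to 50 mg/kg gemcitabine. Portal vein and systemic plasma sampled at 2 h. Prodrug and gemcitabine measured by UPLC-MS/MS.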

[18] = Cmax in Wistar rat at 7.5 mg/kg, iv administered as single dose by UPLC-MS/MS method; type: ADME, organism-based; parameters: dose 7.5 mg/kg, route intravenous; details: in vivo; outline: as §3
[19] = Cmax in Wistar rat at 50 mg/kg, po administered as single dose by UPLC-MS/MS method; type: ADME, organism-based; parameters: dose 50 mg/kg, route oral; details: in vivo; outline: as §3
[20] = Oral bioavailability in Wistar rat at 50 mg/kg administered as single dose by UPLC-MS/MS method; type: ADME, organism-based; details: in vivo; outline: as §3
BXPC-3 [21] = experiment: Cytotoxicity against human BxPC3 cells assessed as decrease in cell viability at 0.1 to 200 uM after 48 hrs by MTT assay; type: functional, cell-based; outline: as §5
[22] = Terminal half-life in Wistar rat at 7.5 mg/kg, iv administered as single dose by UPLC-MS/MS method; type: ADME, organism-based; details: in vivo, read-out: beta t1/2 (converted); outline: as §3
Rattus norvegicus [23] = experiment: AUC (0 to 24 hrs) in Wistar rat at 7.5 mg/kg, iv administered as single dose by UPLC-MS/MS method; type: ADME, organism-based; parameters: dose 7.5 mg/kg, time < 24 hr, route intravenous; details: in vivo; outline: as §3
OCTN2 = experiment: Ratio of drug transport in OCTN2 (unknown origin) expressing HEK293 cells assessed as transporter-mediated drug uptake at 25 uM to drug uptake in HEK293 cells at 25 uM; type: ADME, cell-based; details: human, HEK293 cells expressing OCTN2, against HEK293 cells; outline: as §6
[24] = molecular target: T2, Organic cation/carnitine transporter 2 (Rattus norvegicus, UniProt O70594); experiment: Ratio of drug transport assessed as OCTN2 transporter mediated effective permeability in rat duodenum at 76 uM in absence of L-carnitine to drug transport assessed as OCTN2 transporter mediated effective permeability in rat duodenum at 76 uM in presence of L-carnitine; type: ADME
T2 sequence (O70594 whole entry): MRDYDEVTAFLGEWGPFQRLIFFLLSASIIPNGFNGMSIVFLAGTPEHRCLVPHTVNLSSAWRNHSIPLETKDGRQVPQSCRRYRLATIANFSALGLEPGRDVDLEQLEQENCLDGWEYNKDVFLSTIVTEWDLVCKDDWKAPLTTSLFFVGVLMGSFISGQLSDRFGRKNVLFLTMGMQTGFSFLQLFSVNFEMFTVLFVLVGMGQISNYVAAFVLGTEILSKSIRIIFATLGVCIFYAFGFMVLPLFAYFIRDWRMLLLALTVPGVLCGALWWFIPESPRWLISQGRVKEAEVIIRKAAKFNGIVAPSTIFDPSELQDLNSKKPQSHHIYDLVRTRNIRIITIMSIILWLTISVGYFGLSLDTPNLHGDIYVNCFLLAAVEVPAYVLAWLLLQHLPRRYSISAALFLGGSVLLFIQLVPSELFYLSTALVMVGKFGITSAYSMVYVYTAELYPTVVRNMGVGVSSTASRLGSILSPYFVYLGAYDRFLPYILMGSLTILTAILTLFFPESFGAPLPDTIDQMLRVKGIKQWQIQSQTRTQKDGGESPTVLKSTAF

[25] = Oral bioavailability in Wistar rat at 50 mg/kg administered as single dose in presence of L-carnitine by UPLC-MS/MS method; type: ADME, organism-based; details: in vivo, with L-carnitine
Outline: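 Rats dosed orally with prodrug at a gemcitabine-equivalent dose of 50 mg/kg, co-administered with 40 mM L-carnitine. Serial blood at 5 min–24 h into THU-pretreated heparinized tubes. Plasma measured by UPLC-MS/MS. Absolute bioavailability calculated against iv gemcitabine at 7.5 mg/kg.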

[26] = Stability of the compound in pH 6.8 phosphate buffer at 5 uM by HPLC method; type: physicochemical; details: pH 6.8, 5 µM; outline: as §1
[27] = molecular target: T2, Organic cation/carnitine transporter 2; experiment: Ratio of drug transport assessed as OCTN2 transporter mediated effective permeability in rat jejunum at 76 uM in absence of L-carnitine to drug transport assessed as OCTN2 transporter mediated effective permeability in rat jejunum at 76 uM in presence of L-carnitine; type: ADME
[28] = molecular target: T1, Organic cation/carnitine transporter 2; experiment: Ratio of drug transport assessed as OCTN2 transporter mediated drug uptake in human Caco2 cells at 1 to 800 uM in presence of Na+ to drug transport assessed as OCTN2 transporter mediated drug uptake in human Caco2 cells at 1 to 800 uM in presence of N-methyl-D-glucamine; type: ADME, cell-based; details: caco-2, 800 µM

Compound	half-life at 5 µM [1] [h]	half-life at 5 µM [3] [h]	half-life at 5 µM [4] [h]	Tmax [5] [h]	half-life at 5 µM [6] [h]	half-life [7] [h]	AUC (Rattus norvegicus [8]) [ng·h/mL]	half-life at 5 µM [9] [h]	fold change (FC) [10]	Vmax [11] [nmol/mg]	Ratio [12]	Activity (BXPC-3 [13])	Ratio [14]	concentration at 2 h [17] [ng/mL]	bioavailability [20] [%]	further results
CCCC(=O)Nc1ccn([C@@H]2O[C@H](CO)[C@@H](O)C2(F)F)c(=O)n1	10.3	1.7	1	1.9	116	4.3	9030	32.7	–	–	–	–	–	–	–	half-life at 5 µM [2]: 45.9 h
C[N+](C)(C)CC(CC(=O)[O-])OC(=O)CCCCCCC(=O)Nc1ccn([C@@H]2O[C@H](CO)[C@@H](O)C2(F)F)c(=O)n1 (some centres not stated)	–	–	–	1.2	–	2.3	11100	–	5 to 15	0.4344	2.2 to 3.7	Dose-dependent effect	1.6 to 3.6	–	–	–
C[N+](C)(C)CC(CC(=O)[O-])OC(=O)CCCCCCCCC(=O)Nc1ccn([C@@H]2O[C@H](CO)[C@@H](O)C2(F)F)c(=O)n1 (some centres not stated)	–	–	–	1.8	–	5.4	15900	–	–	0.3884	2.2 to 3.7	Dose-dependent effect	1.6 to 3.6	–	–	–
Nc1ccn([C@@H]2O[C@H](CO)[C@@H](O)C2(F)F)c(=O)n1 [GEMCITABINE]	–	–	–	1.7	–	2.3	5620	–	–	–	–	–	–	199	3.2	Tmax [15]: 0.5 h; Drug uptake [16]: Not Active; Cmax [18]: 7100 ng/mL; Cmax [19]: 1320 ng/mL; Activity (BXPC-3 [21]): Active; half-life [22]: 4.4 h; AUC (Rattus norvegicus [23]): 26700 ng·h/mL
C[N+](C)(C)CC(CC(=O)[O-])OC(=O)CCC(=O)Nc1ccn([C@@H]2O[C@H](CO)[C@@H](O)C2(F)F)c(=O)n1 (some centres not stated)	28.4	3.7	5.5	1	50.9	6.2	14900	15.5	5 to 15	0.2013	2.2 to 3.7	Dose-dependent effect	1.6 to 3.6	2460	12	uptake ratio at 25 µM (OCTN2): 3 to 8; Ratio [24]: 25; bioavailability [25]: 6%; Stability [26]: Stable; Ratio [27]: 25; Ratio [28]: 2 to 10

— ChEMBL document CHEMBL4049387, “Combination of l-Carnitine with Lipophilic Linkage-Donating Gemcitabine Derivatives as Intestinal Novel Organic Cation Transporter 2-Targeting Oral Prodrugs” (J Med Chem, 2017)
